Measurements published in ChEMBL document CHEMBL1133285, “Simple bi- and tricyclic inhibitors of human steroid 5alpha-reductase” (Bioorg Med Chem Lett, 2000).

Columns and labels:
[1] = biological target: T1, 3-oxo-5-alpha-steroid 4-dehydrogenase 1 (Homo sapiens, UniProt P18405); test: In vitro inhibitory activity against Steroid 5-alpha-reductase type I
T1 sequence (P18405 whole entry): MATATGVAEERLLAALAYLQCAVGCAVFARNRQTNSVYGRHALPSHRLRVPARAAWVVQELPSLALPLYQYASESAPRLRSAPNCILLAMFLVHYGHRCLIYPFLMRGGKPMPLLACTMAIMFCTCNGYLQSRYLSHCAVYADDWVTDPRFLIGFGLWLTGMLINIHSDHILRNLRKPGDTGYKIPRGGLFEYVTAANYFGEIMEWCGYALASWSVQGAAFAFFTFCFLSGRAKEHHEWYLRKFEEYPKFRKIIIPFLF

[2] = biological target: T2, 3-oxo-5-alpha-steroid 4-dehydrogenase 2 (Homo sapiens, UniProt P31213); test: In vitro inhibitory activity against Steroid 5-alpha-reductase type 2
T2 sequence (P31213 whole entry): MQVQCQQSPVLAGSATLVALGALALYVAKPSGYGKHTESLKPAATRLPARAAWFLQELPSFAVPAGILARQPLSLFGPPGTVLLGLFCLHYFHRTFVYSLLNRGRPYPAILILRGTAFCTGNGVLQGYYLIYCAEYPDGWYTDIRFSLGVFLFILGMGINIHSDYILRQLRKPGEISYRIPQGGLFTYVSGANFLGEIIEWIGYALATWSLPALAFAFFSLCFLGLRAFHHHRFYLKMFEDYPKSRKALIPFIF
In short: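 Type 2 SR enzyme preparation, with inhibitors prepared and tested as in the type 1 assay. The mixture of labelled (80 nM) and unlabelled testosterone substrate is incubated 1 h at 37 °C. Androgens are separated by HPLC and quantified by in-line flow radioactivity detection. The assay is calibrated with known type 2 inhibitors.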

[3] = biological target: T3, 3-oxo-5-alpha-steroid 4-dehydrogenase 2 (Homo sapiens) (UniProt P31213); test: In vitro inhibitory activity against Steroid 5-alpha-reductase type 2 at a concentration of 40 uM
T3 sequence (whole entry): T2 sequence (P31213 whole entry)

[4] = biological target: T3, 3-oxo-5-alpha-steroid 4-dehydrogenase 2 (Homo sapiens); test: In vitro inhibitory activity against Steroid 5-alpha-reductase type 2 at a concentration of 10 uM

| Structure (SMILES) | IC50 [1] | IC50 [2] | inhibition [3] | inhibition [4] |
| --- | --- | --- | --- | --- |
| CN1CC(c2ccc(/N=N/c3ccccc3)cc2)CCC1=O (centres undefined) | 302 nM | 579 nM |  |  |
| CN1CC(c2ccccc2)CCC1=O (centres undefined) | 2480 nM |  | 13.5% |  |
| CN1C(=S)CC[C@@]2(C)C1=CCc1cc(Cl)ccc12 | 377 nM |  | 13.2% |  |
| O=C(O)c1ccc2c(c1)CCc1cc(Br)ccc1-2 |  |  |  | 20% |
| CN1CC(c2ccc(Cl)cc2)CCC1=O (centres undefined) | 1690 nM |  |  |  |
| CN1C(=S)CC[C@@H]2c3ccccc3CC[C@H]21 | 1450 nM |  | 19.9% |  |
| CN1CC(c2ccc(Cl)cc2)CCC1=S (centres undefined) | 3360 nM |  | 14% |  |

More lines, in order of falling IC50 [1], values ahead:

| IC50 [1] | IC50 [2] | inhibition [3] | inhibition [4] | Structure (SMILES) |
| --- | --- | --- | --- | --- |
| 183 nM |  | 21.6% |  | CN1C(=S)CC[C@]2(C)c3ccc(Cl)cc3CC[C@@H]12 |
| 152 nM | 340 nM |  |  | O=C(O)c1ccc2c(c1)CCc1cc(/C=C/c3ccccc3)ccc1-2 |
| 120 nM |  |  |  | CN1C(=O)CC[C@@]2(C)C1=CCc1cc(Cl)ccc12 |
| 107 nM | 617 nM |  |  | CN1CC(c2ccc(/C=C/c3ccccc3)cc2)CCC1=O (centres undefined) |
